Tests used:
[1] = tested on: fish sperm DNA (FS-DNA); assay: UV-Vis absorption titration of ligands with FS-DNA; assay type: binding; details: on addition of FS-DNA; band 335 nm (1S3), 345 nm (2S3)
Outline: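 FS-DNA stock was in Tris–HCl pH 7.4 (A260/A280 > 1.8). Test compound (10 μM, diluted from water stock in Tris–HCl) was titrated with FS-DNA (0–20 μM). Tubes were shaken and incubated 15 min, then scanned 200–800 nm in triplicate. The spectrum of DNA alone was subtracted. Kb came from the Benesi–Hildebrand plot of [DNA]/(εa − εf) vs [DNA] as slope/intercept.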

[2] = tested on: FS-DNA bound to EtBr; assay: Fluorescence quenching of EtBr–FS-DNA system; assay type: binding, fish; details: EtBr–FS-DNA (DNA : EtBr 10 : 1), ligand 0–70 μM, Stern–Volmer equation
Outline: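 FS-DNA stock in Tris–HCl pH 7.4, kept at 4 °C for up to 72 h, with purity checked by A260/A280 > 1.8. EtBr stock (3.0 × 10⁻³ mol L⁻¹, ethanol) was made fresh. DNA and EtBr were premixed 15 min at 25 °C. Ligand was diluted from water stock in Tris–HCl, added, and incubated 15 min. Slits were 5/10 nm. KSV is the slope of I₀/I vs [Q].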

[3] = tested on: Salmonella typhimurium TA98; assay: Salmonella/microsome test; assay type: cell-based
[4] = tested on: Salmonella typhimurium TA100; assay: Salmonella/microsome test; assay type: cell-based
[5] = TA98, absence of metabolic activation system (−S9)
[6] = TA98, presence of metabolic activation system (+S9), 2S3: at 0.40, 0.20 and 0.10 mg per plate
[7] = TA100, absence of metabolic activation system (−S9)
[8] = TA100, presence of metabolic activation system (+S9)
[9] = −S9, control set of the 2S3 experiment (concentration cell empty)

NC(=O)COc1cc(OCC(N)=O)c2c(=O)c(OCC(N)=O)c(-c3ccc(OCC(N)=O)c(OCC(N)=O)c3)oc2c1 [1S3, 2,2′,2′′-((2-(3,4-bis(2-amino-2-oxoethoxy)phenyl)-4-oxo-4H-chromene-3,5,7-triyl)tris(oxy))triacetamide]
Hypochromism [1]: 22.54%
quenching constant KSV [2]: 18300 M⁻¹
revertant colonies TA98 +S9 ([3]; 0.02 mg per plate): 9.00 ± 0.44 a3b3
revertant colonies TA98 −S9 ([3]; 0.02 mg per plate): 12.00 ± 1.41 a1b3
revertant colonies TA98 +S9 ([3]; 0.05 mg per plate): 7.80 ± 1.11 a2b3
revertant colonies TA98 −S9 ([3]; 0.05 mg per plate): 14.40 ± 2.20 b3
revertant colonies TA98 +S9 ([3]; 0.10 mg per plate): 14.00 ± 2.60 b3
revertant colonies TA98 −S9 ([3]; 0.10 mg per plate): 12.20 ± 0.66 a2b3
revertant colonies TA98 +S9 ([3]; 0.20 mg per plate): 11.20 ± 2.97 b3
revertant colonies TA98 −S9 ([3]; 0.20 mg per plate): 13.20 ± 1.01 a1b3
revertant colonies TA98 +S9 ([3]; 0.40 mg per plate): 7.20 ± 1.68 a1b3
revertant colonies TA98 −S9 ([3]; 0.40 mg per plate): 11.60 ± 1.63 a1b3
effect on number of revertant colonies (mutagenicity), in words [3, 5]: did not cause any detectable increase
effect on number of revertant colonies (mutagenicity), in words [3, 6]: did not cause any detectable increase
revertant colonies TA100 +S9 ([4]; 0.02 mg per plate): 47.00 ± 7.16 a3b3
revertant colonies TA100 −S9 ([4]; 0.02 mg per plate): 112.40 ± 3.28 a3b3
revertant colonies TA100 +S9 ([4]; 0.05 mg per plate): 48.80 ± 12.85 a2b3
revertant colonies TA100 −S9 ([4]; 0.05 mg per plate): 94.00 ± 8.43 a3b3
revertant colonies TA100 +S9 ([4]; 0.10 mg per plate): 62.00 ± 4.95 a3b3
revertant colonies TA100 −S9 ([4]; 0.10 mg per plate): 85.00 ± 7.17 a3b3
revertant colonies TA100 +S9 ([4]; 0.20 mg per plate): 47.00 ± 6.73 a3b3
revertant colonies TA100 −S9 ([4]; 0.20 mg per plate): 80.20 ± 10.65 a2b3
revertant colonies TA100 +S9 ([4]; 0.40 mg per plate): 82.20 ± 5.37 a3b3
revertant colonies TA100 −S9 ([4]; 0.40 mg per plate): 88.80 ± 14.07 a2b3
effect on number of revertant colonies (mutagenicity), in words [4, 7]: did not cause any detectable increase
effect on number of revertant colonies (mutagenicity), in words [4, 8]: did not cause any detectable increase

NC(=O)COc1ccc(-c2cc(=O)c3c(OCC(N)=O)cc(OCC(N)=O)cc3o2)cc1 [2S3, 2,2′-((2-(4-(2-Amino-2-oxoethoxy)phenyl)-4-oxo-4H-chromene-5,7-diyl)bis(oxy))diacetamide]
Hypochromism [1]: 20.91%
quenching constant KSV [2]: 19600 M⁻¹
revertant colonies TA98 +S9 ([3]; 0.02 mg per plate): 15.60 ± 2.52 b3
revertant colonies TA98 −S9 ([3]; 0.02 mg per plate): 17.00 ± 1.00 b3
revertant colonies TA98 +S9 ([3]; 0.05 mg per plate): 18.40 ± 1.74 b3
revertant colonies TA98 −S9 ([3]; 0.05 mg per plate): 17.40 ± 1.12 b3
revertant colonies TA98 +S9 ([3]; 0.10 mg per plate): 25.40 ± 1.83 a2b3
revertant colonies TA98 −S9 ([3]; 0.10 mg per plate): 20.00 ± 2.25 b3
revertant colonies TA98 +S9 ([3]; 0.20 mg per plate): 22.00 ± 1.37 a2b3
revertant colonies TA98 −S9 ([3]; 0.20 mg per plate): 16.60 ± 1.80 b3
revertant colonies TA98 +S9 ([3]; 0.40 mg per plate): 24.60 ± 2.11 a2b3
revertant colonies TA98 −S9 ([3]; 0.40 mg per plate): 19.20 ± 2.08 b3
effect on number of revertant colonies (mutagenicity), in words [3, 5]: did not cause an increase
effect on number of revertant colonies (mutagenicity), in words [3, 6]: statistically significant increase
revertant colonies TA100 +S9 ([4]; 0.02 mg per plate): 187.40 ± 18.93 a1b3
revertant colonies TA100 −S9 ([4]; 0.02 mg per plate): 182.40 ± 9.15 a2b3
revertant colonies TA100 +S9 ([4]; 0.05 mg per plate): 190.80 ± 11.16 a2b3
revertant colonies TA100 −S9 ([4]; 0.05 mg per plate): 195.40 ± 6.96 a3b3
revertant colonies TA100 +S9 ([4]; 0.10 mg per plate): 196.60 ± 15.75 a2b3
revertant colonies TA100 −S9 ([4]; 0.10 mg per plate): 185.60 ± 7.20 a2b3
revertant colonies TA100 +S9 ([4]; 0.20 mg per plate): 183.60 ± 9.35 a2b3
revertant colonies TA100 −S9 ([4]; 0.20 mg per plate): 200.00 ± 8.44 a2b3
revertant colonies TA100 +S9 ([4]; 0.40 mg per plate): 210.40 ± 2.31 a3b3
revertant colonies TA100 −S9 ([4]; 0.40 mg per plate): 171.40 ± 8.55 a1b3
effect on number of revertant colonies (mutagenicity), in words [4, 7]: significantly increased
effect on number of revertant colonies (mutagenicity), in words [4, 8]: significantly increased

Nc1ccc([N+](=O)[O-])cc1N [NPD, 4-nitro-o-phenylenediamine, reference compound]
revertant colonies TA98 −S9, positive control ([3]; 200 μg mL^−1, −S9, control set of the 1S3 experiment): 4260 ± 291.75
revertant colonies TA98 −S9, positive control [3, 9]: 3808.40 ± 221.78

[N-]=[N+]=[N-].[Na+] [SA, sodium azide, reference compound]
revertant colonies TA100 −S9, positive control ([4]; 1 μg mL^−1, −S9, control set of the 1S3 experiment): 1497.2 ± 230.28
revertant colonies TA100 −S9, positive control [4, 9]: 1506.40 ± 114.82
